Test results published in ChEMBL document CHEMBL1138485, “Discovery of inducible nitric oxide synthase (iNOS) inhibitor development candidate KD7332, part 1: Identification of a novel, potent, and selective series of quinolinone iNOS dimerization inhibitors that are orally active in rodent pain models” (J Med Chem, 2009).

Experiments:
[1] = target: T1, Nitric oxide synthase, inducible (Mus musculus, UniProt P29477); assay: Inhibition of mouse iNOS expressed in HEK293 cells assessed as NO production in by transient transfection assay; type: cell-based
T1 sequence (P29477 whole entry): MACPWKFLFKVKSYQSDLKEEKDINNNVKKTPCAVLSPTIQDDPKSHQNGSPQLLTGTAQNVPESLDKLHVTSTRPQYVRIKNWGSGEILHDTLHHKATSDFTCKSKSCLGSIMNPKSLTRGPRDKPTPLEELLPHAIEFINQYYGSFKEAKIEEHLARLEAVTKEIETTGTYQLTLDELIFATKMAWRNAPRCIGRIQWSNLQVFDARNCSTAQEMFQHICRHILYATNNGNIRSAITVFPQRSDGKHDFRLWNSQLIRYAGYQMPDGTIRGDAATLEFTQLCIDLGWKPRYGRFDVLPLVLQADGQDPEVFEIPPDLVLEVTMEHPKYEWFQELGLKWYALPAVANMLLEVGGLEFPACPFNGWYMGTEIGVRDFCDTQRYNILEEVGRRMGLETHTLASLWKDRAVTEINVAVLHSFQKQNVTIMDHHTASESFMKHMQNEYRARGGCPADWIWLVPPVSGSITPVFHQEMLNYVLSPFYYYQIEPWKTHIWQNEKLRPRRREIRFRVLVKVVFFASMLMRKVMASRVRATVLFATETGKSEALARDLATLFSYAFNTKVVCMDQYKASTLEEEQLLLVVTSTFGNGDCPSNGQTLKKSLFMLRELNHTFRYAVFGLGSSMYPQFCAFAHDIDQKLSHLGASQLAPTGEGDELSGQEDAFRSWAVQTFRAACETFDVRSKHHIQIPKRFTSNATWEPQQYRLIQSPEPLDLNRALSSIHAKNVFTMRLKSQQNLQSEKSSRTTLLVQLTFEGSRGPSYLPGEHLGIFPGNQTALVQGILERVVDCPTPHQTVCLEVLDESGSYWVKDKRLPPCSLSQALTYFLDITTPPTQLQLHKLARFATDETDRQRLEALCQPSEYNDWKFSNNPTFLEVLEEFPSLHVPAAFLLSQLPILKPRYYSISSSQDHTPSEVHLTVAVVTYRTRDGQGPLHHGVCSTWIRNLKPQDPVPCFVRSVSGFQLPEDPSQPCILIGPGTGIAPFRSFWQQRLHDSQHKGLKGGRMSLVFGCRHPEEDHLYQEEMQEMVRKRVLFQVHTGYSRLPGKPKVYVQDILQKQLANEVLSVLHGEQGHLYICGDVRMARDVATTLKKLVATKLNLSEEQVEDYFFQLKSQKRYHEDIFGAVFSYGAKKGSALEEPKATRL
Summary of the method: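 HEK293 cells grown to ~70% confluence in DMEM/10% FBS with pen/strep. Cells transiently transfected with 10 µg human or murine iNOS plasmid (Fugene 6), 4 h at 37 °C, 10% CO2. Trypsinized, plated at 5 × 10⁵ cells/mL and dosed at once; 1400W 100 µM final as positive control. After 18 h, NO read as DAN fluorescence (10 µg/mL, 20 min RT, then NaOH). EC50 from 3 runs, 10-point curves, n = 8/point.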

CYP2D6 = CYP2D6 (Homo sapiens, UniProt P10635); assay: Inhibition of CYP2D6 at 100 uM; type: ADME
CYP1A2 = target: T2, CYP1A2 (Homo sapiens, UniProt P05177); assay: Inhibition of CYP1A2 at 100 uM; type: ADME
T2 sequence (P05177 whole entry): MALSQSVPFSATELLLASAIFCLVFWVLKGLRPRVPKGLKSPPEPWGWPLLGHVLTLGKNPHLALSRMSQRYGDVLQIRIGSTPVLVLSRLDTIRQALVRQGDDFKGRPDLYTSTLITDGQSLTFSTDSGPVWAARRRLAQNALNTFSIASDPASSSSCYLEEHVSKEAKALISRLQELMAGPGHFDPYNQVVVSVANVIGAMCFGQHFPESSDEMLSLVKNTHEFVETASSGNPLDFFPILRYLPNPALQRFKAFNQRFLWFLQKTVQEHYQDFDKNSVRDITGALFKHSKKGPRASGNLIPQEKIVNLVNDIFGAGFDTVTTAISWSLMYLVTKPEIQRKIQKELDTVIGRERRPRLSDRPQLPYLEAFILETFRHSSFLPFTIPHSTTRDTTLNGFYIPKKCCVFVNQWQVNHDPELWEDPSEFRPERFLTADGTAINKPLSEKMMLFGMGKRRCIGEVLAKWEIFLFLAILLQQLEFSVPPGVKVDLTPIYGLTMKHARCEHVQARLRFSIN

Mus musculus [2] = assay: Reduction of plasma nitrate level in LPS-challenged po dosed BALB/c mouse; type: functional
Summary of the method: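 Male Balb/c mice were dosed by oral gavage (90% PEG/5% Tween 80/5% PVP + 90% CMC (0.5% w/v)) at t = 0 h, 30 mg/kg for single-dose lines. LPS 10 mg/kg ip in 0.9% NaCl followed immediately. At 6 h, EDTA plasma was taken for nitrate and drug levels. Nitrate reduction is relative to vehicle; ED50 came from full oral dose-response.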

Cytochrome P450 2C9 = Cytochrome P450 2C9 (Homo sapiens, UniProt P11712); assay: Inhibition of CYP2C9; type: ADME
[3] = Half life in mouse at 10 mg/kg, po; type: ADME, organism-based; set-up: dose 10 mg/kg, route oral; details: in vivo
[4] = Cmax in mouse at 10 mg/kg, po; type: ADME, organism-based; set-up: dose 10 mg/kg, route oral; details: in vivo
[5] = Tmax in mouse at 10 mg/kg, po; type: ADME, organism-based; set-up: dose 10 mg/kg, route oral; details: in vivo
[6] = Plasma clearance in mouse at 10 mg/kg, po; type: ADME, organism-based; set-up: dose 10 mg/kg, route oral
[7] = AUC in mouse at 10 mg/kg, po; type: ADME, organism-based; set-up: dose 10 mg/kg, route oral; details: plasma
Mus musculus [8] = assay: Antinociceptive activity against acetone-induced chronic constriction injury in mouse paw assessed as duration of pain behavior at 100 mg/kg, po pretreated 30 mins before formalin challenge relative to control; type: functional; details: in the assay text read “acetone testing” for “formalin challenge”
Summary of the method: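 Mice underwent chronic constriction injury surgery (Bennett and Xie) and recovered 1–2 weeks. After 100 mg/kg po dosing 30 min before testing and 1 h acclimation on a wire mesh platform, 100 µL acetone was applied to the injured plantar hindpaw. Flinching, licking and biting were recorded for 1 min, with reduction relative to vehicle.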

Mus musculus [9] = assay: Volume of distribution in mouse at 10 mg/kg, po; type: ADME, organism-based; set-up: dose 10 mg/kg, route oral; details: in vivo
Mus musculus [10] = assay: Antinociceptive activity against formalin-induced phase 2 pain in mouse paw assessed as pain behavior at 100 mg/kg, po pretreated 30 mins before formalin challenge relative to control; type: functional
Summary of the method: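 Mice were dosed 100 mg/kg po (PEG/Tween 80/PVP + CMC vehicle) 30 min before 20 µL formalin into the left hind paw. Phase II pain-behavior duration was timed 25–45 min post-injection by a single observer. Results are mean ± SE, n = 5–6 mice, compared to vehicle by one-way ANOVA with post hoc tests.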

[11] = target: Voltage-gated inwardly rectifying potassium channel KCNH2 (Homo sapiens, UniProt Q12809); assay: Activity at human ERG by patch clamp assay
Chain of Voltage-gated inwardly rectifying potassium channel KCNH2 (Q12809 whole entry): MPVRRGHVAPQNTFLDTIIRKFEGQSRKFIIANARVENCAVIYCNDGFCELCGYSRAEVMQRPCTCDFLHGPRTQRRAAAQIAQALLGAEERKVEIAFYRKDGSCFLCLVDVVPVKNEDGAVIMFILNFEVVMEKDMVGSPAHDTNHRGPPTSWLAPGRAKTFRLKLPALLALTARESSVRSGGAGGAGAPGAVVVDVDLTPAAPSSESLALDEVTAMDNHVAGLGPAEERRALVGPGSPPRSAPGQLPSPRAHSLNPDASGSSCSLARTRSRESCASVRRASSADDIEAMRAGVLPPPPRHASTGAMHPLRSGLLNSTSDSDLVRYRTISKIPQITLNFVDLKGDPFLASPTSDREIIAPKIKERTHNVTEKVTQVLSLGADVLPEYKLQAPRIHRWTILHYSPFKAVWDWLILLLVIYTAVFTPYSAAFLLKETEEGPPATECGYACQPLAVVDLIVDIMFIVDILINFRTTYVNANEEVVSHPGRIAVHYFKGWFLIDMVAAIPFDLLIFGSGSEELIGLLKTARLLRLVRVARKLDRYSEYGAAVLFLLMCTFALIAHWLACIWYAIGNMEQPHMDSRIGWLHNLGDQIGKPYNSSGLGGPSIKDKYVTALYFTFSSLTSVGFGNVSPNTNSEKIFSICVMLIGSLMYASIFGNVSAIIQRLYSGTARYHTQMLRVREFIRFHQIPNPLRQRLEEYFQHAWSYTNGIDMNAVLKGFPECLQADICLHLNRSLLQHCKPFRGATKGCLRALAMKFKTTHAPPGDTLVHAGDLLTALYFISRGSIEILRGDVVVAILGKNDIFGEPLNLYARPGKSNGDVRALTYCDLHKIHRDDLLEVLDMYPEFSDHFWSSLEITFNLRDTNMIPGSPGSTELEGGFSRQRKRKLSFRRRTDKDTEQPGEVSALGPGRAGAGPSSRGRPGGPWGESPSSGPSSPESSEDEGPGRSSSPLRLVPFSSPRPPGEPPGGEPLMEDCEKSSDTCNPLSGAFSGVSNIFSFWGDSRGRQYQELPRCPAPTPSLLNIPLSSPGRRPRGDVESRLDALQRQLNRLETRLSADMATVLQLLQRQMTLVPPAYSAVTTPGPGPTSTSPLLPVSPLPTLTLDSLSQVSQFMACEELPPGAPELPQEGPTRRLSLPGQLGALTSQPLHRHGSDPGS

Chain of Cytochrome P450 2C9 (P11712 whole entry): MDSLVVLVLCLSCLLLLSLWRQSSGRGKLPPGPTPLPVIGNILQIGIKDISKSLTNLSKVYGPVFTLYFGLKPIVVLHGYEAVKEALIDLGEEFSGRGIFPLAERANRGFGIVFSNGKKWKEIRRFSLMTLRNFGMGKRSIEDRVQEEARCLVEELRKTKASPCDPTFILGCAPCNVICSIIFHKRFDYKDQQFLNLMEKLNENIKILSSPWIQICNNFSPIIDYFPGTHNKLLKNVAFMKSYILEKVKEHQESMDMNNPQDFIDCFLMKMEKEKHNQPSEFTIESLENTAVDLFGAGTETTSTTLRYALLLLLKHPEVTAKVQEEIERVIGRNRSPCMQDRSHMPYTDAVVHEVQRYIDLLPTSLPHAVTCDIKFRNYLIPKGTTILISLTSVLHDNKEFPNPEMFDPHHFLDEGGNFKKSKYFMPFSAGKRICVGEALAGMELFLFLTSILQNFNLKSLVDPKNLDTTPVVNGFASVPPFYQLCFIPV
Chain of CYP2D6 (P10635 whole entry): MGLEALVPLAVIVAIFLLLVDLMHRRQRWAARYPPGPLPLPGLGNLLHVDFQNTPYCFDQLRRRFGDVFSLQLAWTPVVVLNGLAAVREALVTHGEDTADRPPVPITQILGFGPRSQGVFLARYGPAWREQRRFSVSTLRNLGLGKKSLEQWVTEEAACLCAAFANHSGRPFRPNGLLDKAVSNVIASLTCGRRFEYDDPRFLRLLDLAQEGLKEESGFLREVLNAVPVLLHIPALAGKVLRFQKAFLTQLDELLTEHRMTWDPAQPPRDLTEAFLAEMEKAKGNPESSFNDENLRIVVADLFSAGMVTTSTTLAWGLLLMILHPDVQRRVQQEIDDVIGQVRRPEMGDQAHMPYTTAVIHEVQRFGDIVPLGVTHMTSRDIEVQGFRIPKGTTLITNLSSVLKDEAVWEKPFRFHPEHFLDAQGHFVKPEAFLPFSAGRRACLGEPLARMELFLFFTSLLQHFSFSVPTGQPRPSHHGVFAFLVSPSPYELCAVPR

Structure (SMILES)	EC50 [1]	inhibition at 100 µM (CYP2D6)	inhibition at 100 µM (CYP1A2)	ED50 (Mus musculus [2])	EC50 (Cytochrome P450 2C9)	half-life [3]	Cmax [4]	Tmax [5]	CL/F [6]	AUC [7]	Activity (Mus musculus [8])	Vdss (Mus musculus [9])	Activity (Mus musculus [10])	EC50 [11]
CC(C)C(=O)N(Cc1cc(=O)[nH]c2c(F)cccc12)c1cccc(Cl)c1	2700 nM	< 50%	< 50%											
CC1=C(C(=O)N(Cc2cc(=O)[nH]c3c(F)c(F)ccc23)c2cccc(Cl)c2)CNCC1	57 nM	< 50%	< 50%	16 mg/kg										
Cc1ncsc1C(=O)N(Cc1c[n+]([O-])cc2c(F)c(F)ccc12)c1cccc(Cl)c1	74 nM	< 50%	< 50%		55000 nM									
Cc1ncsc1C(=O)N(Cc1cc(=O)[nH]c2c(F)cccc12)c1cccc(Cl)c1	120 nM	< 50%	< 50%	10 mg/kg	33000 nM	54 min	1400 nM	30 min	> 100 mL/min/kg	450 ng·h/mL	45%	1.6 L/kg	40%	
Cn1cncc1C(=O)N(Cc1cc(=O)[nH]c2c(F)c(F)ccc12)c1cccc(Cl)c1	14 nM			5 mg/kg	25000 nM	66 min	2200 nM	15 min	> 100 mL/min/kg	520 ng·h/mL		1.1 L/kg	65%	8000 nM
Cc1ncsc1C(=O)N(Cc1cc(=O)[nH]c2c(F)c(F)ccc12)c1cccc(Cl)c1	32 nM	< 50%		13 mg/kg	22000 nM									
